Experimental findings from ChEMBL document CHEMBL4706593, “Induced protein degradation of histone deacetylases 3 (HDAC3) by proteolysis targeting chimera (PROTAC)” (Eur J Med Chem, 2020) are described below.

Molecules are shown by their SMILES. pIC50: −log10 of the molar value. Active and inactive are the calls of the source. The calls are words filed in the database; no cut-off is given here.

For data set [1], the system named is RAW264.7. The data set can be described thus: Cytotoxicity against mouse RAW264.7 cells assessed as reduction in cell proliferation at 3 uM measured after 24 hrs by MTS assay relative to control. The data set is classed as cell-based. Further details: scale not given: the % may be the effect or the level left. As to conditions: raw264.7, 24 h. In short, it runs like this: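 RAW264.7 cells (passage 5–16, DMEM GlutaMAX with 10% heated FBS, 37 °C, 5% CO2) seeded at 25,000 cells/cm2. Next day, medium swapped for fresh medium containing compound. After 24h, CellTiter 96 AQueous One (MTS) added, 2h at 37 °C in dark. Absorbance read at 490 nm and expressed as % of control.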
Background: Tetrazolium dyes change colour on reduction, which living cells bring about.

Data set [2] in a line: Down regulation of NFkappaB p65 expression in LPS/IFNgamma-induced mouse RAW264.7 cells at 10 uM incubated for 20 hrs followed by LPS/IFNgamma stimulation and measured after 4 hrs by Western blot analysis. As to conditions: raw264.7, 24 h. An outline of the steps:
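RAW264.7 cells treated and NF-κB p65 protein measured by western blot with p65 antibody (1:2500), β-actin loading control, HRP secondary and chemiluminescent detection.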

Data set [3] can be described thus: Cytotoxicity against mouse RAW264.7 cells assessed as cell survival up to 10 uM measured after 24 hrs by MTS assay relative to control. The class given is cell-based. As to conditions: read-out: Survival. In short, it runs like this:
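RAW264.7 macrophages (ATCC, passage 5–16) grown in DMEM GlutaMAX with 10% heated FBS at 37 °C, 5% CO2. Cells seeded at 25,000 cells/cm2 and treated the next day in fresh medium with compound up to 10 μM for 24 h at 37 °C. CellTiter 96 AQueous One (MTS) reagent added for 2 h at 37 °C in the dark, absorbance read at 490 nm, expressed as % of control.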

For data set [4], the target named is Histone deacetylase 1 (Homo sapiens, UniProt Q13547). The data set can be described thus: Inhibition of recombinant human C-terminal His/FLAG-tagged HDAC1 (1 to 482 residues) expressed in Sf9 insect cells using Boc-Lys(epsilon-Ac)-AMC as substrate measured after 90 mins by fluorescence assay.
Data set [5] has as its target Histone deacetylase 2 (Homo sapiens, UniProt Q92769). Briefly: Inhibition of recombinant human full-length C-terminal FLAG-tagged HDAC2 expressed in baculovirus infected Sf9 insect cells using Boc-Lys(epsilon-Ac)-AMC as substrate measured after 90 mins by fluorescence assay.
Data set [6] deals with Histone deacetylase 3/Nuclear receptor corepressor 2 (HDAC3/NCoR2) (Homo sapiens, UniProt O15379). Briefly: Inhibition of human recombinant C-terminal His-tagged HDAC3 (1 to 428 residues)/N-terminal GST-tagged NCOR2 (395 to 489 residues) expressed in baculovirus infected Sf9 insect cells using Boc-Lys(epsilon-Ac)-AMC as substrate measured after 90 mins by fluorescence assay. In short, it runs like this:
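Incubated with inhibitor dilutions (in 10% DMSO/buffer) and Boc-Lys(ε-Ac)-AMC, 90 min at 37 °C. Stopped with trypsin plus 200 µM vorinostat, 30 min at 37 °C.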

Data set [7] addresses T1, Protein cereblon/Histone deacetylase 1 (Mus musculus) (UniProt O09106+Q8C7D2). Briefly: Protac activity at CRBN/HDAC1 in mouse RAW264.7 cells assessed as induction of HDAC1 degradation at 10 uM by Western blot analysis. The class given is cell-based. In short, it runs like this: (§1)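 RAW264.7 macrophages treated at 10 µM. Cells lysed in ice-cold HEPES/MgCl2/EDTA/0.5% Triton X-100 with protease inhibitors, protein by BCA, 4–12% Bis-Tris SDS-PAGE, PVDF transfer. Probed with HDAC1, HDAC2 or HDAC3 antibodies (1:2000) and β-actin, then HRP secondary and chemiluminescence. Bands quantified by densitometry as fold of untreated control, mean ± SD of 2 independent experiments.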
For orientation: A western blot detects proteins with antibodies after separation by electrophoresis.

For data set [8], the target named is T2, Protein cereblon/Histone deacetylase 3 (Mus musculus) (UniProt O88895+Q8C7D2). Briefly: Protac activity at CRBN/HDAC3 in mouse RAW264.7 cells assessed as induction of HDAC3 degradation at 10 uM by Western blot analysis. The class given is cell-based. An outline of the steps: as §1
Data set [9] has as its target T3, Protein cereblon/Histone deacetylase 3 (Mus musculus, UniProt O88895+Q8C7D2).
T3 sequence (O88895 whole entry): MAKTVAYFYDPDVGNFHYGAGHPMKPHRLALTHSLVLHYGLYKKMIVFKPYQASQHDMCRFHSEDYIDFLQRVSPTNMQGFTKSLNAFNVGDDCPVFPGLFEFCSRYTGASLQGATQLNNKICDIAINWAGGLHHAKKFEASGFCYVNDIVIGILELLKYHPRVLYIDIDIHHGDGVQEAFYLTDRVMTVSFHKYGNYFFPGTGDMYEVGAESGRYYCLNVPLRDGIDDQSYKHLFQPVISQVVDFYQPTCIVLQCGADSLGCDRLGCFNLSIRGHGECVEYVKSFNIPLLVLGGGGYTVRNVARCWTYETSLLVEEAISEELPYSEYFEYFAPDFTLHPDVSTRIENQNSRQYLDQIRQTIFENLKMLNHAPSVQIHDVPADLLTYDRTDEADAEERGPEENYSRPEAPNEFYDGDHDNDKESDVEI
T3 sequence (Q8C7D2 whole entry): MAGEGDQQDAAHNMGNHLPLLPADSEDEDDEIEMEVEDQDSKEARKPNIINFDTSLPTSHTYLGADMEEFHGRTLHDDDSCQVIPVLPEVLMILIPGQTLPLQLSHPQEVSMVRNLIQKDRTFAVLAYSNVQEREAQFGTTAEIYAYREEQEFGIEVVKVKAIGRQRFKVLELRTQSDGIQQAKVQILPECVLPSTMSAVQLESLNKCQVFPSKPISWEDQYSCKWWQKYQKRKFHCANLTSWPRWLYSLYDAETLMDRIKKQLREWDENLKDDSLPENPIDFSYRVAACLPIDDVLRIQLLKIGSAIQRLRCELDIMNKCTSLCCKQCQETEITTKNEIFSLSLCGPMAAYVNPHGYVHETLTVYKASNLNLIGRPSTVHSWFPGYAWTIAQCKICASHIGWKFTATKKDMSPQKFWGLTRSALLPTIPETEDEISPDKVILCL
The data set can be described thus: Protac activity at CRBN/HDAC3 in mouse RAW264.7 cells assessed as induction of HDAC3 degradation measured after 24 hrs by Western blot analysis. The data set is classed as cell-based. An outline of the steps:
(§2)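 RAW264.7 cells treated across 0.001–30 µM. Lysates blotted as standard, but membranes blocked in Odyssey buffer and probed with IRDye 680RD anti-mouse and 800CW anti-rabbit secondaries (1:10000). Bands imaged on a fluorescence scanner and quantified to derive DC50 (50% degradation concentration), expressed as percentage of untreated control, mean ± SD of 2–3 independent experiments.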

Data set [10] addresses T1, Protein cereblon/Histone deacetylase 1 (Mus musculus). The data set can be described thus: Protac activity at CRBN/HDAC1 in mouse RAW264.7 cells assessed as induction of HDAC1 degradation at 0.01 to 10 uM measured after 24 hrs by Western blot analysis. The class given is cell-based. As to conditions: dose 0.01-10 µM.
The target of data set [11] is Protein cereblon/Histone deacetylase 2 (Mus musculus) (UniProt P70288+Q8C7D2). Briefly: Protac activity at CRBN/HDAC2 in mouse RAW264.7 cells assessed as induction of HDAC2 degradation at 0.01 to 10 uM measured after 24 hrs by Western blot analysis. The data set is classed as cell-based. As to conditions: dose 0.01-10 µM. An outline of the steps:
as §2

The target in data set [12] is T2, Protein cereblon/Histone deacetylase 3 (Mus musculus). Briefly: Protac activity at CRBN/HDAC3 in mouse RAW264.7 cells assessed as induction of HDAC3 degradation at 10 uM measured after 6 to 48 hrs by Western blot analysis. The data set is classed as cell-based. As to conditions: time 6-48 hrs. In short, it runs like this: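 RAW264.7 macrophages treated for the indicated times. HDAC3 level measured by western blot against β-actin. Bands quantified as fold of untreated control, mean ± SD of 2 independent experiments.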

Data set [13] shares this target. The data set can be described thus: Protac activity at CRBN/HDAC3 in mouse RAW264.7 cells assessed as increase of H3K27 acetylation at 10 uM measured after 24 hrs by Western blot analysis. The class given is cell-based. In short, it runs like this: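 RAW264.7 macrophages treated for 24h. H3K27 acetylation measured by western blot with acH3K27 antibody (1:1000), HRP detection. Bands quantified as fold of untreated control, mean ± SD of 2 independent experiments.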

The target is the same in data set [14]. Briefly: Protac activity at CRBN/HDAC3 in mouse RAW264.7 cells assessed as induction of HDAC3 degradation at 10 uM measured after 24 hrs in presence of HDAC ligand CI994 by Western blot analysis. The data set is classed as cell-based. An outline of the steps: (§3)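 RAW264.7 cells pre-treated 1h with pomalidomide or CI994 (competitor), then the PROTAC added for 24h combined treatment. Control cells received competitor alone for 25h. HDAC3 measured by western blot, quantified as fold of untreated control, mean ± SD of 2 independent experiments.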

Data set [15] has the same target. The data set can be described thus: Protac activity at CRBN/HDAC3 in mouse RAW264.7 cells assessed as induction of HDAC3 degradation at 10 uM measured after 24 hrs in presence of CRBN ligand pomalidomide by Western blot analysis. The data set is classed as cell-based. An outline of the steps:
as §3

Data set [16] has the same target. Briefly: Protac activity at CRBN/HDAC3 in mouse RAW264.7 cells assessed as induction of HDAC3 degradation at 10 uM measured after 24 hrs in presence of proteasome inhibitor bortezomib by Western blot analysis. The class given is cell-based. An outline of the steps:
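RAW264.7 macrophages treated 24h with bortezomib, the PROTAC, or both together. HDAC3 measured by western blot, quantified as fold of untreated control, mean ± SD of 2 independent experiments.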

Data set [17] has as its system RAW264.7. Briefly: Effect on LPS/IFNgamma-induced IL-10 mRNA expression in mouse RAW264.7 cells at 1 uM incubated for 20 hrs followed by LPS/IFNgamma stimulation and measured after 4 hrs by RT-qPCR analysis. Particulars: time 24.0 hrs. The class given is functional, cell-based. In short, it runs like this: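 RAW264.7 macrophages treated for 24h, with LPS/IFNγ stimulation during the final 4h. Vehicle cells received a proportional DMSO dilution. Total RNA isolated from DPBS-washed cells and IL-10 transcription measured by RT-qPCR. Mean ± SD of 2–3 independent experiments.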
For orientation: In qPCR the cycle at which signal appears reflects the starting amount.

Sequence of Histone deacetylase 1 (Q13547 whole entry, the tested form may be a part): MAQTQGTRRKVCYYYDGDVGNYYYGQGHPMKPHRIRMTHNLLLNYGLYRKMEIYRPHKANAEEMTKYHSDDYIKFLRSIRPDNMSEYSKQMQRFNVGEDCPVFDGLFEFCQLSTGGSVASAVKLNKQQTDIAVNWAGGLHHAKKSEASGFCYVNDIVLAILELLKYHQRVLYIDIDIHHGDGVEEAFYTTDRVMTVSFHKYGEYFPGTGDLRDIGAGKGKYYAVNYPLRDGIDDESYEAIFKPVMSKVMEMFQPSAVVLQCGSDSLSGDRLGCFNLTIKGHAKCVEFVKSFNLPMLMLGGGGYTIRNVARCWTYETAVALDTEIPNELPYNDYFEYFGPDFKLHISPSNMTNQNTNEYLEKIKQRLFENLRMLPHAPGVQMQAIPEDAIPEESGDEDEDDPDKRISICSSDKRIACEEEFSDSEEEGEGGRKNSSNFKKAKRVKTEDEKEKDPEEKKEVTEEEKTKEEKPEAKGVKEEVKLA
Sequence of Histone deacetylase 3/Nuclear receptor corepressor 2 (HDAC3/NCoR2) (O15379 whole entry, the tested form may be a part): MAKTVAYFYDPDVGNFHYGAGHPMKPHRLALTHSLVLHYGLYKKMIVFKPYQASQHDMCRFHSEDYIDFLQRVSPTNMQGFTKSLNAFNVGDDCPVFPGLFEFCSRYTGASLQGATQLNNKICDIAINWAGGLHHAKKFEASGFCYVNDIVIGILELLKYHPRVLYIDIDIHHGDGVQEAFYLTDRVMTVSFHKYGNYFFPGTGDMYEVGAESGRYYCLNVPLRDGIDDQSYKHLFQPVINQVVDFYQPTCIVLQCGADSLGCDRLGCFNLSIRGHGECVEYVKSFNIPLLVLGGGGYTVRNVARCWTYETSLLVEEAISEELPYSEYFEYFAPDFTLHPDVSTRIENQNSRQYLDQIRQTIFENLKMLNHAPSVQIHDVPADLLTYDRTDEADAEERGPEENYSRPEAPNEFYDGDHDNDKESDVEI
Sequence of Histone deacetylase 3/Nuclear receptor corepressor 2 (HDAC3/NCoR2) (Q9Y618 whole entry, further chain, the tested form may be a part): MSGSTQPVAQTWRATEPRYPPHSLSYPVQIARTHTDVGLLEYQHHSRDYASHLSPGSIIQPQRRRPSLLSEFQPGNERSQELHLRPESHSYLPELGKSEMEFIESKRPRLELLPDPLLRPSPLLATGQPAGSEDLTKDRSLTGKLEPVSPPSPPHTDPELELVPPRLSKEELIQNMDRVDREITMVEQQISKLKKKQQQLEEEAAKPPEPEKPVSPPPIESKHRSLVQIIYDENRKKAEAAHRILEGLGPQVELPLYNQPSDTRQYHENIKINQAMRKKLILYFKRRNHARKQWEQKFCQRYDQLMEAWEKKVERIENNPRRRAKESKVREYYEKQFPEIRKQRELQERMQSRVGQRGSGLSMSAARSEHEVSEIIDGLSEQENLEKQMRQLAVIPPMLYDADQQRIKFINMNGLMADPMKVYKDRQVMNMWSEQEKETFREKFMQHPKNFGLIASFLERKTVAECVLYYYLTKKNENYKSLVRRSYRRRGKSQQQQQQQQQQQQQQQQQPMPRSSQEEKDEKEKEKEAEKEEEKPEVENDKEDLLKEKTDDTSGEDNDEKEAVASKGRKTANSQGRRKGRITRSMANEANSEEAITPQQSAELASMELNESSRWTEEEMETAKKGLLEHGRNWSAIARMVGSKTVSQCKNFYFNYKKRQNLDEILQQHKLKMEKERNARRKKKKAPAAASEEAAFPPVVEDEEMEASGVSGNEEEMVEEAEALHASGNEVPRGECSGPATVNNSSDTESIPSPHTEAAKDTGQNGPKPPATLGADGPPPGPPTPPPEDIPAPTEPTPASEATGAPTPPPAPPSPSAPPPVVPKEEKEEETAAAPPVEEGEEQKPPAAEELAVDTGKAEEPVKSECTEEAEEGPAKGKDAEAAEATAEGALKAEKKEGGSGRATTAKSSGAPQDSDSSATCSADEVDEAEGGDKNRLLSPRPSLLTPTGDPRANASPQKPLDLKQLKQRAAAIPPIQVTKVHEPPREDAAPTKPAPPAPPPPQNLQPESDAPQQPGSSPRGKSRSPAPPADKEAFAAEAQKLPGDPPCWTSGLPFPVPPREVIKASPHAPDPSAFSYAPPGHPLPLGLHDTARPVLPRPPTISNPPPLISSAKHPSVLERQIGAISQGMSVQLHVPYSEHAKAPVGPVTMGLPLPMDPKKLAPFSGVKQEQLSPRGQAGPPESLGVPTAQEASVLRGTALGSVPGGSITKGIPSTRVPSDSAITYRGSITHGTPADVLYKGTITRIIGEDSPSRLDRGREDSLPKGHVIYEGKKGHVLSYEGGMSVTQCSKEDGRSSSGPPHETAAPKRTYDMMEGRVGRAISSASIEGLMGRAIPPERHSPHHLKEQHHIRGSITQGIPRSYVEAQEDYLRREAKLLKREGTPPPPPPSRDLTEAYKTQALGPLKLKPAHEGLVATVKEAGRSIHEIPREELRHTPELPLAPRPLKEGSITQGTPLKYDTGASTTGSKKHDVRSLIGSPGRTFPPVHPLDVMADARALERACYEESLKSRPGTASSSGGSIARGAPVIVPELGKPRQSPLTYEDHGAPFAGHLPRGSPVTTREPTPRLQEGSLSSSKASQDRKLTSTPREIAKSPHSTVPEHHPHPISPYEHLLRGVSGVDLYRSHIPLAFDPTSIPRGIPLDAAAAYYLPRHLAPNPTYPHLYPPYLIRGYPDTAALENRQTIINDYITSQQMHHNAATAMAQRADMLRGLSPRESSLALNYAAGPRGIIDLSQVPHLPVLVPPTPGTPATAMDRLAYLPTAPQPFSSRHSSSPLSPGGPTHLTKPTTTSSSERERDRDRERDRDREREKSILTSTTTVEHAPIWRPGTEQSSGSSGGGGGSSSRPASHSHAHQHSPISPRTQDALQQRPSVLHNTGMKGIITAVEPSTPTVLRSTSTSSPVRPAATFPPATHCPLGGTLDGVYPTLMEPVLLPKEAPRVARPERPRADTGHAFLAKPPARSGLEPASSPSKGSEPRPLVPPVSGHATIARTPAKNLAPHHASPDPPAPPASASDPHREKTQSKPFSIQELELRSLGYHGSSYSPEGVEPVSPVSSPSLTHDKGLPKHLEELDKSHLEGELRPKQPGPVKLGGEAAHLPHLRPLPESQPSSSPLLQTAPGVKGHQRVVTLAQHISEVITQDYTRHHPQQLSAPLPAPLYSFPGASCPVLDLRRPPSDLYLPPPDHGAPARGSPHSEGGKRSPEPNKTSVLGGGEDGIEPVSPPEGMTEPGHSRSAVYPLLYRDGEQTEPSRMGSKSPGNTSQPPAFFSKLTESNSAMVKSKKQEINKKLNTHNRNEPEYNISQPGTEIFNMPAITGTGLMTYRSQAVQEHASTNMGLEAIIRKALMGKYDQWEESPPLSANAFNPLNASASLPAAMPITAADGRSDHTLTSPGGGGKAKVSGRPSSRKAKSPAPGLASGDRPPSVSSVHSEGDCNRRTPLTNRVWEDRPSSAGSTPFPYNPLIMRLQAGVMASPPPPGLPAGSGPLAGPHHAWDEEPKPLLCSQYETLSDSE
Sequence of Histone deacetylase 2 (Q92769 whole entry, the tested form may be a part): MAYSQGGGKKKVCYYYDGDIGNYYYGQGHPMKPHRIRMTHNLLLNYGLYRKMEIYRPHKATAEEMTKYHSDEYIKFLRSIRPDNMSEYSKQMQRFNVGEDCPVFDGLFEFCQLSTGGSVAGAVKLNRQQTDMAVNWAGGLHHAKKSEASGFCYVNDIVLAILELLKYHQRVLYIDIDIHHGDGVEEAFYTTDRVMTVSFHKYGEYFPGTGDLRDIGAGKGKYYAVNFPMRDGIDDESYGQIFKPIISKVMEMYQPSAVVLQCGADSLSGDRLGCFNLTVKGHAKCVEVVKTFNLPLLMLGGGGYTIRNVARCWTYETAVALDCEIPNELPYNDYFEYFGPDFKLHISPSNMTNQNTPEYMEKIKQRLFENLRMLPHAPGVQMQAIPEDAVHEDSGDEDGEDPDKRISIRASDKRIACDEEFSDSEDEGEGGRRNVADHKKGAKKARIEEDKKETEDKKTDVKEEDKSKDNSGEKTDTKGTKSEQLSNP
T1 sequence (O09106 whole entry, looked up, one chain of several): as the sequence (Q13547 whole entry, the tested form may be a part) above, with R8K, D399E, E424D counted along it
Sequence of Protein cereblon/Histone deacetylase 2 (Mus musculus) (P70288 whole entry, looked up, one chain of several): as the sequence (Q92769 whole entry, the tested form may be a part) above, with V289A, T477P, T480A counted along it

For `CC(=O)Nc1ccc(C(=O)Nc2ccccc2N)cc1` [TACEDINALINE], the Activity in [1] turned out to be 30%.
As for `Nc1cccc2c1CN(C1CCC(=O)NC1=O)C2=O` (stereo unspecified) [LENALIDOMIDE], the Activity entry in [2] is recorded as “Toxic”.
As for `Nc1ccccc1NC(=O)c1ccc(NC(=O)CCCNC(=O)CNc2cccc3c2C(=O)N(C2CCC(=O)NC2=O)C3=O)cc1` (stereo unspecified), the viability at 24 h in data set [3] was more than 80%. Further, the negative logarithm of the IC50 (pIC50) (commonly the negative decadic logarithm of the IC50, by convention in mol/L) is 6.49 in data set [4], 5.82 in data set [5] and 6.25 in data set [6]. Further, the outcome in data set [7] and in data set [8] was inactive.
For `Nc1cc(F)ccc1NC(=O)c1ccc(NC(=O)CCCCNC(=O)CNc2cccc3c2C(=O)N(C2CCC(=O)NC2=O)C3=O)cc1` (stereo unspecified), the pIC50 in data set [4] is 5.44; in [5], 5.38; in [6], 5.96. Moreover, in data set [9], the DC50 (usually the concentration at which degradation of the target reaches its halfway point) was 320 nM. For the same molecule, the outcome in [10], in data set [11], in data set [14], in data set [15], in data set [16] and in data set [17] was inactive. Also, the outcome in data set [12] and in [13] was Active. For the same molecule, the Activity result in data set [2] is given as “Toxic”.
As for `Nc1ccccc1NC(=O)c1ccc(NC(=O)CCCCNc2cccc3c2C(=O)N(C2CCC(=O)NC2=O)C3=O)cc1` (stereo unspecified), the viability at 24 h in [3] was more than 80%. The results for the pIC50 in data set [4], in data set [5] and in [6] were 6.38, 6.00 and 6.00, respectively. In addition, the outcome in data set [7] was inactive.
